From ChEMBL document CHEMBL1137746, “New insights into the antioxidant activity of hydroxycinnamic acids: Synthesis and physicochemical characterization of novel halogenated derivatives” (Eur J Med Chem, 2009)

Key:
[1] = ABTS radical scavenging activity assessed as Trolox equivalent antioxidant capacity at 50 uM by spectrophotometric analysis; assay type: physicochemical
Summary of the method: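 ABTS•+ generated from 7 mM ABTS in water with 2.45 mM potassium persulfate, kept dark at room temperature 12–16 h. Ethanolic compound solutions added to 180 µL radical solution; absorbance followed over 20 min. Blank control set as 100% radical. Triplicate. TE = (A_control − A_test)/(A_control − A_trolox); Trolox reference.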

[2] = DPPH radical scavenging activity assessed as Trolox equivalent antioxidant capacity at 50 uM after 40 mins; assay type: functional
Summary of the method: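 DPPH in ethanol; decrease in absorbance at 517 nm measured. Blank was ethanol; control was DPPH solution in ethanol. Triplicate. Trolox used as reference; TE = (A_control − A_test)/(A_control − A_trolox), A_control being DPPH solution without sample.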

[3] = Octanol-water partition coefficient, log P of the compound

| SMILES | Activity [1] | logP [3] | Activity [2] |
| --- | --- | --- | --- |
| CCOC(=O)/C=C/c1cc(O)c(O)c(Br)c1 | 2.527 | 2.58 | 0.938 |
| COc1cc(/C=C/C(=O)O)cc(Br)c1O | 2.554 | 2.25 | 0.808 |
| O=C(O)/C=C/c1cc(O)c(O)c(Br)c1 | 2.496 | 1.98 | 1.01 |
| CCOC(=O)/C=C/c1cc(Br)c(O)c(OC)c1 | 2.558 | 2.85 | 0.558 |

More lines, main results first:

| Activity [1] | logP [3] | SMILES | Activity [2] |
| --- | --- | --- | --- |
| 2.538 |  | O=C(O)/C=C/c1ccc(O)c(O)c1 [CAFFEIC ACID] | 0.978 |
| 2.558 | 1.75 | CCOC(=O)/C=C/c1ccc(O)c(O)c1 [ETHYL CAFFEATE] | 0.877 |
| 2.538 | 2.02 | CCOC(=O)/C=C/c1ccc(O)c(OC)c1 [ETHYL FERULATE] | 0.593 |
| 2.534 | 1.42 | COc1cc(/C=C/C(=O)O)ccc1O [FERULATE] | 0.781 |
| 2.538 |  | COc1cc(/C=C/C(=O)O)cc(OC)c1O [SINAPINATE] | 0.862 |
